Converted amounts (≈) assume the structure as drawn.
How the values were obtained:
Staphylococcus aureus [1] = test: Antibacterial activity against clinical isolates of Staphylococcus aureus DM4001R after 24 hrs by […]; format: functional
Staphylococcus aureus [2] = test: Antibacterial activity against clinical isolates of methicillin-resistant Staphylococcus aureus DM9808R after 24 hrs by […]; format: functional
Staphylococcus aureus [3] = test: Antibacterial activity against clinical isolates of methicillin-resistant Staphylococcus aureus DM21455 after 24 hrs by […]; format: functional; details: DM21455, 24 h
Bacillus cereus = test: Antibacterial activity against clinical isolates of Bacillus cereus ATCC 11778 after 24 hrs by […]; format: functional; details: ATCC 11778, 24 h
[4] = Hemolytic activity against New Zealand white rabbit RBC after 1 hr by microplate reader analysis; format: ADME, cell-based, Oryctolagus cuniculus, Erythrocyte; details: rabbit red blood cells
How it was run: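 Rabbit RBCs spun from serum at 3,000 rpm for 10 min and washed twice in PBS. Mixed with compound in DMF at 4% v/v RBCs, 1 h at 37 °C. After centrifugation, hemoglobin in the supernatant read at 576 nm. 2% Triton X-100 was the positive control and 1% DMF the negative control.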

[5] = Selectivity index, ratio of HC50 for hemolytic activity against New Zealand white rabbit RBC to MIC for clinical isolates of Staphylococcus aureus DM4001
Staphylococcus aureus [6] = test: Induction of membrane permeabilization in clinical isolates of Staphylococcus aureus DM4001 at MIC by SYTOX green uptake assay; format: functional
How it was run: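 Exponential-phase cells washed twice in 20 mM PBS pH 7 and adjusted to OD620 0.09. Given 3 µM SYTOX Green and kept in the dark until fluorescence was stable, then compound added. Fluorescence followed in a stirred cuvette at ex 504/em 523 nm. Melittin 10 µg/mL was the positive control. Run at least twice; one run reported.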

Staphylococcus aureus [7] = test: Induction of membrane permeabilization in clinical isolates of Staphylococcus aureus DM4001 assessed as ATP leakage at MIC incubated for 10 mins by firefly luciferase based luminometry analysis; format: functional
How it was run: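 Exponential-phase cells washed twice in 20 mM PBS pH 7 and set to OD620 0.3. Exposed 10 min at 37 °C, then spun at 4000 rpm for 5 min. Supernatant mixed with luciferase reagent (1 mM DTT, 0.5 mM D-luciferin, 1.25 µg/mL firefly luciferase). Luminescence read over 30 cycles.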

COc1c(OCCCCN2CCN(C(=O)OC(C)(C)C)CC2)cc2oc3cc(OCCCCN4CCN(C(=O)OC(C)(C)C)CC4)c(CC=C(C)C)c(O)c3c(=O)c2c1CC=C(C)C
MIC (Staphylococcus aureus [1]): > 50 µg/mL | MIC (Staphylococcus aureus [2]): > 50 µg/mL | MIC (Staphylococcus aureus [3]): > 50 µg/mL | MIC (Bacillus cereus): > 50 µg/mL | HC50 at 1 h [4]: > 200 µg/mL

CCCN(CCC)CCCCOc1cc2oc3cc(OCCCCN(CCC)CCC)c(OC)c(CC=C(C)C)c3c(=O)c2c(O)c1CC=C(C)C
MIC (Staphylococcus aureus [1]): 25 µg/mL (≈ 34.7 µM) | MIC (Staphylococcus aureus [2]): 50 µg/mL (≈ 69.3 µM) | MIC (Staphylococcus aureus [3]): 25 µg/mL (≈ 34.7 µM) | MIC (Bacillus cereus): 50 µg/mL (≈ 69.3 µM) | HC50 at 1 h [4]: > 200 µg/mL | Selectivity ratio [5]: > 8 | Activity (Staphylococcus aureus [6]): 53637 cps | Activity (Staphylococcus aureus [7]): 5.123 µM

COc1c(OCCCCN2CCCC2)cc2oc3cc(OCCCCN4CCCC4)c(CCC(C)C)c(O)c3c(=O)c2c1CCC(C)C
MIC (Staphylococcus aureus [1]): 12.5 µg/mL (≈ 18.8 µM) | MIC (Staphylococcus aureus [2]): 6.25 µg/mL (≈ 9.4 µM) | MIC (Staphylococcus aureus [3]): 6.25 µg/mL (≈ 9.4 µM) | MIC (Bacillus cereus): 6.25 µg/mL (≈ 9.4 µM) | HC50 at 1 h [4]: 34.8 µg/mL | Selectivity ratio [5]: 1.4

COc1c(OCCCCn2ccnc2)cc2oc3cc(OCCCCn4ccnc4)c(CC=C(C)C)c(O)c3c(=O)c2c1CC=C(C)C
MIC (Staphylococcus aureus [1]): > 50 µg/mL | MIC (Staphylococcus aureus [2]): > 50 µg/mL | MIC (Staphylococcus aureus [3]): > 50 µg/mL | MIC (Bacillus cereus): > 50 µg/mL | HC50 at 1 h [4]: > 200 µg/mL

CCCCCN(C)CCCCOc1cc2oc3cc(OCCCCN(C)CCCCC)c(OC)c(CC=C(C)C)c3c(=O)c2c(O)c1CC=C(C)C
MIC (Staphylococcus aureus [1]): 25 µg/mL (≈ 34.7 µM) | MIC (Staphylococcus aureus [2]): 25 µg/mL (≈ 34.7 µM) | MIC (Staphylococcus aureus [3]): 25 µg/mL (≈ 34.7 µM) | MIC (Bacillus cereus): 12.5 µg/mL (≈ 17.3 µM) | HC50 at 1 h [4]: > 200 µg/mL | Selectivity ratio [5]: > 8 | Activity (Staphylococcus aureus [6]): 47166 cps | Activity (Staphylococcus aureus [7]): 8.949 µM

CCCN(CC)CCCCOc1cc2oc3cc(OCCCCN(CC)CCC)c(OC)c(CC=C(C)C)c3c(=O)c2c(O)c1CC=C(C)C
MIC (Staphylococcus aureus [1]): 6.25 µg/mL (≈ 9.02 µM) | MIC (Staphylococcus aureus [2]): 6.25 µg/mL (≈ 9.02 µM) | MIC (Staphylococcus aureus [3]): 12.5 µg/mL (≈ 18 µM) | MIC (Bacillus cereus): 25 µg/mL (≈ 36.1 µM) | HC50 at 1 h [4]: 63.3 µg/mL | Selectivity ratio [5]: 5.1 | Activity (Staphylococcus aureus [6]): 82176 cps | Activity (Staphylococcus aureus [7]): 12.736 µM

COc1c(OCCCCN2C(=O)c3ccccc3C2=O)cc2oc3cc(OCCCCN4C(=O)c5ccccc5C4=O)c(CC=C(C)C)c(O)c3c(=O)c2c1CC=C(C)C
MIC (Staphylococcus aureus [1]): > 50 µg/mL | MIC (Staphylococcus aureus [2]): > 50 µg/mL | MIC (Staphylococcus aureus [3]): > 50 µg/mL | MIC (Bacillus cereus): > 50 µg/mL | HC50 at 1 h [4]: > 200 µg/mL

O=c1c2ccc(OCCCCN3CCCC3)cc2oc2cc(OCCCCN3CCCC3)cc(O)c12
MIC (Staphylococcus aureus [1]): > 50 µg/mL | MIC (Staphylococcus aureus [2]): > 50 µg/mL | MIC (Staphylococcus aureus [3]): > 50 µg/mL | MIC (Bacillus cereus): > 50 µg/mL | HC50 at 1 h [4]: > 200 µg/mL

COc1c(OCCCCN2CCOCC2)cc2oc3cc(OCCCCN4CCOCC4)c(CC=C(C)C)c(O)c3c(=O)c2c1CC=C(C)C
MIC (Staphylococcus aureus [1]): > 50 µg/mL | MIC (Staphylococcus aureus [2]): > 50 µg/mL | MIC (Staphylococcus aureus [3]): > 50 µg/mL | MIC (Bacillus cereus): > 50 µg/mL | HC50 at 1 h [4]: > 200 µg/mL | Activity (Staphylococcus aureus [6]): 6358 cps | Activity (Staphylococcus aureus [7]): 0.229 µM

CCCCN(C)CCCCOc1cc2oc3cc(OCCCCN(C)CCCC)c(OC)c(CC=C(C)C)c3c(=O)c2c(O)c1CC=C(C)C
MIC (Staphylococcus aureus [1]): 50 µg/mL (≈ 72.2 µM) | MIC (Staphylococcus aureus [2]): 50 µg/mL (≈ 72.2 µM) | MIC (Staphylococcus aureus [3]): 25 µg/mL (≈ 36.1 µM) | MIC (Bacillus cereus): 25 µg/mL (≈ 36.1 µM) | HC50 at 1 h [4]: 60.5 µg/mL | Selectivity ratio [5]: 1.2 | Activity (Staphylococcus aureus [6]): 114095 cps | Activity (Staphylococcus aureus [7]): 8.862 µM

CCCN(C)CCCCOc1cc2oc3cc(OCCCCN(C)CCC)c(OC)c(CC=C(C)C)c3c(=O)c2c(O)c1CC=C(C)C
MIC (Staphylococcus aureus [1]): 25 µg/mL (≈ 37.6 µM) | MIC (Staphylococcus aureus [2]): 25 µg/mL (≈ 37.6 µM) | MIC (Staphylococcus aureus [3]): 12.5 µg/mL (≈ 18.8 µM) | MIC (Bacillus cereus): 12.5 µg/mL (≈ 18.8 µM) | HC50 at 1 h [4]: 32.6 µg/mL | Selectivity ratio [5]: 1.3 | Activity (Staphylococcus aureus [6]): 87537 cps | Activity (Staphylococcus aureus [7]): 3.945 µM

COc1c(OCCCCN2CCCC2)cc2oc3cc(OCCCCN4CCCC4)c(CC=C(C)C)c(O)c3c(=O)c2c1CC=C(C)C
MIC (Staphylococcus aureus [1]): 1.56 µg/mL (≈ 2.36 µM) | MIC (Staphylococcus aureus [2]): 1.56 µg/mL (≈ 2.36 µM) | MIC (Staphylococcus aureus [3]): 1.56 µg/mL (≈ 2.36 µM) | MIC (Bacillus cereus): 6.25 µg/mL (≈ 9.46 µM) | Selectivity ratio [5]: 16 | Activity (Staphylococcus aureus [6]): 814 cps | Activity (Staphylococcus aureus [7]): 0.465 µM

COc1c(OCCCCN2CCN(CCN(C)C)CC2)cc2oc3cc(OCCCCN4CCN(CCN(C)C)CC4)c(CC=C(C)C)c(O)c3c(=O)c2c1CC=C(C)C
MIC (Staphylococcus aureus [1]): 6.25 µg/mL (≈ 7.5 µM) | MIC (Staphylococcus aureus [2]): 3.12 µg/mL (≈ 3.75 µM) | MIC (Staphylococcus aureus [3]): 3.12 µg/mL (≈ 3.75 µM) | MIC (Bacillus cereus): 6.25 µg/mL (≈ 7.5 µM) | HC50 at 1 h [4]: 35.9 µg/mL | Selectivity ratio [5]: 5.7 | Activity (Staphylococcus aureus [6]): 5850 cps | Activity (Staphylococcus aureus [7]): 2.975 µM

COc1c(OCCCCI)cc2oc3cc(OCCCCI)c(CC=C(C)C)c(OCCCCI)c3c(=O)c2c1CC=C(C)C
MIC (Staphylococcus aureus [1]): > 50 µg/mL | MIC (Staphylococcus aureus [2]): > 50 µg/mL | MIC (Staphylococcus aureus [3]): > 50 µg/mL | MIC (Bacillus cereus): 50 µg/mL (≈ 52.3 µM) | HC50 at 1 h [4]: > 200 µg/mL

Source: ChEMBL document CHEMBL3751813, “Nonpeptidic Amphiphilic Xanthone Derivatives: Structure-Activity Relationship and Membrane-Targeting Properties” (J Med Chem, 2016)
